Measured values from ChEMBL document CHEMBL2203173 (J Med Chem, 2012).

Experiments:
A549 [1] = test: Antiproliferative activity at human A549 cells after 72 hrs by MTT assay; format: functional, cell-based
DMS-53 = test: Antiproliferative activity at human DMS53 cells after 72 hrs by MTT assay; format: functional, cell-based
SK-N-MC [2] = test: Antiproliferative activity at human SK-N-MC cells after 72 hrs by MTT assay; format: functional, cell-based
A549 [3] = test: Ratio of compound IC50 to Dp44mT IC50 for human A549 cells; format: functional
SK-N-MC [4] = test: Ratio of Dp4mT IC50 to compound IC50 for human SK-N-MC cells; format: functional
A549 [5] = test: Ratio of compound IC50 to DFO IC50 for human A549 cells; format: functional
Summary of the method: (§1)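 A549 human non-small cell lung carcinoma cells were exposed to agents for 72 h. IC50 is the concentration that inhibits cell growth to 50% of the untreated control. Values are mean ± SD of three experiments. The ratio is the compound IC50 divided by the IC50 of the reference chelator (DFO or NIH) from the same assay.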

A549 [6] = test: Ratio of compound IC50 to NIH IC50 for human A549 cells; format: functional; summary of the method: as §1

COc1cc([C@@H]2c3cc4c(cc3[C@@H](O[C@@H]3O[C@@H]5CO[C@@H](C)O[C@H]5[C@H](O)[C@H]3O)[C@H]3COC(=O)[C@H]23)OCO4)cc(OC)c1O [ETOPOSIDE]
IC50 (A549 [1]; Homo sapiens, A549, 72 h): 800 nM | IC50 (DMS-53; Homo sapiens, DMS-53, 72 h): 1500 nM

CCN(C)C(=S)N/N=C(\c1ccccc1)c1ccccn1
IC50 (SK-N-MC [2]): 6 nM

CN(C(=S)NN=C(c1ccccn1)c1ccccn1)C1CCCCC1
Ratio IC50 (A549 [3]): 5 | IC50 (DMS-53; dms-53): 8 nM | Ratio IC50 (SK-N-MC [4]): 23 | IC50 (SK-N-MC [2]): 13 nM

CCN(C)C(=S)NN=C(c1ccccn1)c1ccccn1
Ratio IC50 (A549 [5]): 137 | Ratio IC50 (A549 [6]): 137 | IC50 (A549 [1]; a549): 10 nM | IC50 (DMS-53; dms-53): 8 nM | IC50 (SK-N-MC [2]): 4 nM
